This note sets out measurements from ChEMBL document CHEMBL4152390, “Discovery of the First-in-Class Dual Histone Deacetylase-Proteasome Inhibitor” (J Med Chem, 2018).

Assay [1] has as its system SEM cells. Briefly: Inhibition of HDAC6/chymotrypsin-like activity of 20S proteasome in human SEM cells assessed as increase in ATF4 protein expression at 0.1 to 10 uM after 18 hrs by Western blot assay. The class given is cell-based. In a few lines:
(§1)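 Cells treated 18 h at indicated concentrations; lysates analysed by western blot for heat shock (Grp94, HSP70, HSP40, HSP27), UPR (BIP, ATF4, ATF6, pJNK) and autophagy (LC3B, p62) proteins.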
On the technique in general: In western blotting, separated proteins are transferred to a membrane and probed.

Assay [2] concerns the target T1, Protein deacetylase HDAC6 (Homo sapiens, UniProt Q9UBN7).
T1 sequence (Q9UBN7 whole entry): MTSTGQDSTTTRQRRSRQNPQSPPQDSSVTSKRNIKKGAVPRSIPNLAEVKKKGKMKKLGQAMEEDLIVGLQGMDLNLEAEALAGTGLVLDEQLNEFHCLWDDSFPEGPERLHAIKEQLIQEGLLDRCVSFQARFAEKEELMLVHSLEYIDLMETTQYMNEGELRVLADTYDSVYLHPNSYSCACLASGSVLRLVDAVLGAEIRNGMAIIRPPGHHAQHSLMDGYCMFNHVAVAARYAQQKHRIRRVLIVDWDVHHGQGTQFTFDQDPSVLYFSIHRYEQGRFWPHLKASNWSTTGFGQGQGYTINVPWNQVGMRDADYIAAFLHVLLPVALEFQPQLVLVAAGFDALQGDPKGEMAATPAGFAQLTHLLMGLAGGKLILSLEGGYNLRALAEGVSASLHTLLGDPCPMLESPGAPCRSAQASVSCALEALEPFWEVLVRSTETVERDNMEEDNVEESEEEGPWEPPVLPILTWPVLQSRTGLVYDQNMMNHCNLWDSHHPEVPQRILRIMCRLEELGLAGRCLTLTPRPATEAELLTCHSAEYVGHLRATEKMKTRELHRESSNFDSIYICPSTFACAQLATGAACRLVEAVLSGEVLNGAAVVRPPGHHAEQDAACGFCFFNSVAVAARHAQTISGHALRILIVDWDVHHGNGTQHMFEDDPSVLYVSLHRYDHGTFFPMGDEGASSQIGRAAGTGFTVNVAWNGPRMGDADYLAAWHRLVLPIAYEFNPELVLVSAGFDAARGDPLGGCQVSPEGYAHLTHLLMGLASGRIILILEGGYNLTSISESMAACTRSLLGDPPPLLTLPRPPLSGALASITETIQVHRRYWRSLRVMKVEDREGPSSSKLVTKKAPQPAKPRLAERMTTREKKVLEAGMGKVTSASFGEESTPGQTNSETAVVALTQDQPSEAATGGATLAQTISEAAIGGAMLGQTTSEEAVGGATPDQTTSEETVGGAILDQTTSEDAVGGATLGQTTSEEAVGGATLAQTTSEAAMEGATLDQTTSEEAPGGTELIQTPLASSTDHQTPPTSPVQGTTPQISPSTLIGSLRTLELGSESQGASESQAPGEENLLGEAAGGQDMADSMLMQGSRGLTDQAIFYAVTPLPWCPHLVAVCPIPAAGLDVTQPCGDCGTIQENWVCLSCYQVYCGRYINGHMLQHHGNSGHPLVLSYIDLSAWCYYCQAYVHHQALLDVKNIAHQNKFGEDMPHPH
Put plainly: Inhibition of N-terminal GST-tagged recombinant human HDAC6 expressed in baculovirus infected insect cells using RHKK(Ac)AMC as substrate by fluorescence-based assay.

Assay [3] concerns SEM cells. Put plainly: Induction of early differentiation of human SEM cells assessed as increase in CD11b expression at IC50 to 2 times IC50 after 72 hrs by FACS analysis. It is filed as functional, cell-based. In a few lines: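 Surface CD11b and CD14 measured by FACS using fluorochrome-coupled monoclonal antibodies with matched isotype controls, after treatment in liquid medium.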
A general note: A flow cytometer gives signals particle by particle.

For assay [4], the target named is T2, Protein deacetylase HDAC6 (Homo sapiens) (UniProt Q9UBN7).
T2 sequence (whole entry): T1 sequence (Q9UBN7 whole entry)
Put plainly: Inhibition of HDAC6 in human SEM cells assessed as increase in acetyl-histone H3 expression at 0.1 to 10 uM after 24 hrs by immunoblot assay. The class given is cell-based. In short, it runs like this:
(§2)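 Cells exposed for 24 h at indicated concentrations; lysates immunoblotted for acetyl-α-tubulin, acetyl-histone H3, PARP, with GAPDH as loading control.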

In assay [5] the test system is SEM cells. Briefly: Inhibition of HDAC6/chymotrypsin-like activity of 20S proteasome in human SEM cells assessed as increase in HSP27 protein expression at 0.1 to 10 uM after 18 hrs by Western blot assay. The class given is cell-based. In a few lines: as §1
Assay [6] in a line: Cytotoxicity against human RPMI18226 cells after 72 hrs by CellTiter-Glo luminescent cell viability assay. The class given is functional, cell-based. The conditions noted are these: RPMI18226, 72 h. A general note: In ATP-based viability assays light output follows the ATP content of the culture.
Another assay deals with SUP-B15. Briefly: Cytotoxicity against imatinib-resistant human SUP-B15 cells after 72 hrs by CellTiter-Glo luminescent cell viability assay. The conditions noted are these: SUP-B15, 72 h. It is filed as functional, cell-based.
Assay [7] is described as follows: Cytotoxicity against human BCP-ALL cells derived from patient 4 after 72 hrs by CellTiter-Glo luminescent cell viability assay. It is filed as functional, cell-based.
The target in assay [8] is Proteasome Macropain subunit (Homo sapiens) (UniProt P49721). Briefly: Inhibition of trypsin-like activity of 20S proteasome in human SEM cells at 4 nM to 25 uM using Z-LRR-aminoluciferin as substrate after 2 hrs by proteasome-Glo assay. It is filed as cell-based.
Assay [9] has as its target T2, Protein deacetylase HDAC6 (Homo sapiens). Put plainly: Inhibition of HDAC6 in human HL60 cells assessed as increase in acetyl-histone H3 expression at 0.1 to 10 uM after 24 hrs by immunoblot assay. The class given is cell-based. In a few lines: as §2
Assay [10] relates to SEM cells. Briefly: Antiproliferative activity against human SEM cells at IC50 to 2 times IC50 after 24 to 72 hrs by trypan exclusion method. The class given is functional, cell-based.
The nature of assay [11]: Cytotoxicity against human BCP-ALL cells derived from patient 2 after 72 hrs by CellTiter-Glo luminescent cell viability assay. The class given is functional, cell-based. In short, it runs like this:
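Compounds dispensed digitally at increasing concentrations, 50 nM–25 μM; viability read by CellTiter-Glo luminescence after 72 h. Raw data normalized to controls, IC50 from sigmoid dose curve by non-linear regression. Patient samples: primary cells from newly diagnosed or relapsed patients, cultured in stem cell expansion or mononuclear cell medium.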

Assay [12] concerns SEM cells. Briefly: Inhibition of HDAC6/chymotrypsin-like activity of 20S proteasome in human SEM cells assessed as increase in BIP protein expression at 0.1 to 10 uM after 18 hrs by Western blot assay. The class given is cell-based. In a few lines: as §1
In assay [13] the target is Proteasome Macropain subunit (Homo sapiens) (UniProt P49721). Put plainly: Inhibition of trypsin-like activity of 20S proteasome in human HL60 cells at 4 nM to 25 uM using Z-LRR-aminoluciferin as substrate after 2 hrs by proteasome-Glo assay. It is filed as cell-based.
Assay [14] is described as follows: Cytotoxicity against human BCP-ALL cells derived from patient 1 after 72 hrs by CellTiter-Glo luminescent cell viability assay. It is filed as functional, cell-based.
In assay [15] the target is T2, Protein deacetylase HDAC6 (Homo sapiens). Put plainly: Inhibition of HDAC6 in imatinib-resistant human SUP-B15 cells assessed as increase in acetyl-histone H3 expression at 0.1 to 10 uM after 24 hrs by immunoblot assay. The class given is cell-based. In a few lines:
as §2

Assay [16] has as its system SEM cells. Put plainly: Inhibition of HDAC6/chymotrypsin-like activity of 20S proteasome in human SEM cells assessed as decrease in aggresome accumulation at IC50 to 2 times IC50 after 18 hrs by FACS analysis. The class given is cell-based. In a few lines: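 Cells treated 18 h, then stained with a proteostat aggresome dye plus DNA stain. Imaged by fluorescence microscopy (63X objective) or analysed by FACS, with aggresome propensity factor from relative mean fluorescence intensity.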

Each structure is given as a SMILES string. pIC50: −log10 of the molar value. Activity calls are given as the source filed them. The calls are words filed in the database; no cut-off is given here.

Sequence of Proteasome Macropain subunit (Homo sapiens) (P49721 whole entry): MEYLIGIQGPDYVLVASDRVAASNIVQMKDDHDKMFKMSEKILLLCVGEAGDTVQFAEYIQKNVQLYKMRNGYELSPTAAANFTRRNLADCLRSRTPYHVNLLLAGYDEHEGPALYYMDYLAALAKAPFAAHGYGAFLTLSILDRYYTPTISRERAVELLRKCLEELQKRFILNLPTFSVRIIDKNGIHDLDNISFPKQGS

Regarding `C[C@H](NC(=O)[C@H](CC(=O)NCC(C)(C)C)NC(=O)c1ccc(C(=O)NO)cc1)C(=O)NCc1ccccc1`, the inhibition result (in the assay on SEM cells [1]; in assay [4]; in the assay with SEM cells [5]; in assay [9]; in the assay with SEM cells [12]; in assay [15]) was “Active” each time. Moreover, in the assay with SEM cells [16], the inhibition result was “Active”. The pIC50 (usually the IC50 on a negative log10 scale, so that one unit is a factor of ten) in [2] was 6.57; in assay [6] it was 5.76; in the assay with SUP-B15, 5.74; in [7], 5.82; in [11] it was 5.74; in [14] it was 5.69. The outcome in the assay on SEM cells [3] and in the assay with SEM cells [10] was Active. Further, the inhibition result in assay [8] and in [13] was “inactive” each time.
